Screens from PubChem.
This is a sample that favours compounds with a hit; in the whole collection about 3.5% have one here.
MrgX1 agonist: activates human MrgX1 receptor signaling. MrgX1-HEK293 cells, Fluo-4 calcium fluorescence, agonist mode; active compounds read high. B-score at 10 µM. Q96LB2. actives 0.44% (n = 310,000);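 active = calcium response B-score plate-corrected fluorescence ratio at least 3 library SD, with starting fluorescence B-score inside 5 SD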
Target sequence (Q96LB2 whole entry, looked up): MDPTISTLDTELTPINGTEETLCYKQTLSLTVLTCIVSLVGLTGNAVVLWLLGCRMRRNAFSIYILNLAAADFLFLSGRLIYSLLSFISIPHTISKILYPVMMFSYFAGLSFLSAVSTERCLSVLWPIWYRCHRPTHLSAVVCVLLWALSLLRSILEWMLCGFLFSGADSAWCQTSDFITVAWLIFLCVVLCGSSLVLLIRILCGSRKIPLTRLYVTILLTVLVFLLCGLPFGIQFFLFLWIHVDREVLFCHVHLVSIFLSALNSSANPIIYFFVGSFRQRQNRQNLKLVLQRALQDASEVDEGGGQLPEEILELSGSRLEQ
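System – MrgX1-expressing HEK293 cells · Incubation – cells plated overnight, dye loaded 0.5 h 37 °C, 0.5 h room temperature · Technique – kinetic Fluo-4 NW fluorescence of intracellular calcium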
RGS4 inh: human RGS4 inhibition. P49798. HEK293 M3R/RGS4 inducible, Fluo-4 calcium flux; active compounds read high; triggered by carbachol at its EC20. B-score at 10 µM. actives 0.45% (n = 310,000);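 active = B-score, a plate-corrected calcium signal, over three deviations above library mean, with baseline fluorescence within five deviations of library mean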;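 also: RGS4 expression induced by doxycycline in cells with stable M3 receptor; B-score is computed from the integrated fluorescence ratio over baseline after carbachol; higher B-score means a larger calcium signal and so more RGS4 inhibition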
Target sequence (P49798 whole entry, looked up): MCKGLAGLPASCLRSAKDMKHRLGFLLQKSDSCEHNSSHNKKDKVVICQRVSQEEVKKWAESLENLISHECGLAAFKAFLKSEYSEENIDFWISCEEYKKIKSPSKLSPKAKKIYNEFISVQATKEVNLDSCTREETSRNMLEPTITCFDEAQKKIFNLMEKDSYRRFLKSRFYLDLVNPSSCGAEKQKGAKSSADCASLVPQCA
RGS4 pot: potentiators or activators of RGS4; HEK293 M3R/inducible RGS4, carbachol calcium flux Fluo4; active compounds read low; B-score at 10 µM; actives 0.92% (n = 310,000); AID 463111;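 active = B-score of the integrated calcium signal more than 4 SD below the library mean, with starting fluorescence not abnormally high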;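 also: negative B-score means reduced calcium response which marks RGS4 activation or potentiation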
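System – HEK293 FlpIn-TREx cells, stable M3R, doxycycline-inducible RGS4 · Reagent – ECmax carbachol challenge · Times – compound preincubation 20 min at room temperature before agonist · Technique – Fluo4 fluorescence kinetic imaging of calcium · Measure – B score of integrated Fluo4 ratio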
MrgX1 antag: antagonists of human MrgX1 receptor. actives 1.3% (n = 310,000). Q96LB2. B-score at 10 µM. MRGX1-HEK293 calcium flux, Fluo-4, BAM8-22 antagonism; active compounds read low;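 active = calcium-response B-score plate-corrected more than 3 library SD below zero, starting fluorescence within 5 deviations, no agonist response on first addition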;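 also: peak minus trough fluorescence over baseline after final BAM8-22 challenge near maximal dose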
MrgX1 allo act: allosterically activates human MrgX1 receptor signaling. B-score at 10 µM. AID 588675. MrgX1-HEK293, Fluo-4 calcium flux, FDSS; active compounds read high. actives 0.63% (n = 310,000);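 active = plate-corrected calcium response at least 3 library SD above typical, normal starting fluorescence, not activating the receptor alone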;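 also: compound read alongside a low EC10 to EC30 dose of BAM8-22 agonist; peak minus trough fluorescence over baseline measured at the second addition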
RGS4 block valid: validation of RGS4 inhibitors | actives 65% (n = 1,700) | calcium response, % at 10 µM | AID 492999 | shares compounds with RGS4 inh | HEK293 M3R/RGS4, carbachol calcium Fluo-4 fluorescence; carbachol added at its EC20; 0 = buffer wells, 100 = carbachol control;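 active = duplicate-averaged calcium response above the buffer-only control mean plus 5 SD of those controls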;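 also: integrated fluorescence ratio F max minus min over baseline F0; higher response in RGS4-induced cells means RGS4 inhibition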
RGS4 uninduced: counter-screen for RGS4 inhibitors: effect in non-induced cells. actives 20% (n = 1,900). shares compounds with RGS4 inh. activity (percent), % at 10 µM. HEK293 M3R non-induced, carbachol calcium Fluo-4; submaximal (EC20) carbachol stimulus; buffer wells 0%, carbachol control wells 100%; call rule not given here;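 also: RGS4 induction absent so cells express M3R without RGS4; higher means more calcium signal and flags a non-specific hit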
M3R basal Ca ctr: second RGS4 inhibitor counter-screen in uninduced cells lacking carbachol; shares compounds with RGS4 inh; actives 22% (n = 1,900); HEK293 M3R/RGS4 non-induced, Fluo-4 calcium, no carbachol; normalised: buffer wells 0%, carbachol wells 100%; calcium response (agonist-mode artifact), % at 10 µM;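 active = duplicate-averaged calcium rise in uninduced cells above buffer wells' mean plus 5 SD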
Hits are given with their value; i = inactive; nt = no result shown.

SMILES | MrgX1 agonist | RGS4 inh | RGS4 pot | MrgX1 antag | MrgX1 allo act | RGS4 block valid | RGS4 uninduced | M3R basal Ca ctr
NC(=O)c1cc(S(=O)(=O)NCc2ccc(Br)cc2)cs1 | i | i | i | i | i | nt | nt | nt
CCOC(=O)C1CCN(C(=O)c2cc3cc(F)ccc3[nH]2)CC1 | i | i | i | i | i | nt | nt | nt
Cc1ccnc(N2CCN(C(=O)CSc3nc4ccccc4nc3N3CCC(C)CC3)CC2)c1 | i | i | i | i | i | nt | nt | nt
CCCCN1C(C(=O)Nc2ncccn2)=C(O)c2ccccc2S1(=O)=O | i | i | i | i | i | nt | nt | nt
COCCCNC(=S)N(CCO)Cc1cc2cc3c(cc2[nH]c1=O)OCO3 | i | i | i | i | i | i | i | i
CN(Cc1ccccc1)Cc1c[nH]c2ccccc12 | i | i | i | i | i | nt | nt | nt
CC(C)OC(=O)CSc1nnc(-c2ccc(C(C)(C)C)cc2)n1N | i | i | i | i | i | nt | nt | nt
Cc1cc(C)n(-c2n[nH]c(=O)c3ccccc23)n1 | i | i | i | i | i | nt | nt | nt
CCOC(=O)C1CCN(C(C(=O)NC2CCCC2)c2ccc(C)cc2)CC1 (centres undefined) | i | 5.31 | i | i | i | 21.0% | i | i
O=C(Cc1cccs1)N1CCC(c2nc3c(nnn3Cc3ccccc3)c(=O)[nH]2)CC1 | i | i | i | i | i | i | i | i
COc1ccc(/C=C/C(=O)c2ccc([N+](=O)[O-])o2)cc1 | i | 10.6 | i | i | i | 25.0% | 32.0% | i
COc1ccc(N(Cc2cc3ccc(C)cc3[nH]c2=O)C(=O)C2CCCO2)cc1 (centres undefined) | i | i | i | i | i | nt | nt | nt
O=C(CNC(=O)c1ccccc1)N=Nc1c(O)[nH]c2ccc(Br)cc12 | i | i | i | i | i | nt | nt | nt
CCC1CCCCN1CCCNC(=O)C1CCCN(S(=O)(=O)N2CC(C)CC(C)C2)C1 (centres undefined) | i | i | i | i | i | nt | nt | nt
Cc1sc2nc3ccc(NCc4ccco4)nn3c(=O)c2c1C | i | 8.3 | i | i | i | i | i | 16%
COc1ccc(OCc2cc(C(=O)N3CCC(c4ccccc4)CC3)no2)c(Cl)c1 | i | i | i | i | i | nt | nt | nt
O=C(NC1CCCCC1)C1CCCN1C(=O)Nc1ccccc1 (centres undefined) | i | i | i | i | i | nt | nt | nt
COc1ccc(C(=O)c2sc(Nc3ccccc3F)nc2N)cc1 | i | i | i | i | i | nt | i | i
COc1ccc2o/c(=N\O)c(C(=O)Nc3ccc(C)cc3)cc2c1 | nt | 12 | i | nt | nt | 14% | i | i
COc1ccccc1-c1c(-c2ccc(OCC(=O)NN)cc2O)n[nH]c1C(F)(F)F | i | i | i | i | i | nt | i | i
CC(=O)/C(=N/Nc1cccc(C)c1)N1CCOCC1 | i | 18 | i | i | i | 10.0% | 57.5% | i
COc1cc(CC(=O)N/N=C/c2ccc([N+](=O)[O-])cc2)c([N+](=O)[O-])cc1OC | i | i | i | i | i | nt | nt | nt
COc1ccc(CCNC(=O)CCC2COc3ccccc3O2)cc1OC (centres undefined) | i | i | i | i | i | i | i | i
Cc1noc(NS(=O)(=O)c2ccc(NC(=O)Cc3ccc([N+](=O)[O-])cc3)cc2)c1C | i | i | i | i | i | nt | nt | nt
Cc1ccc(C2CC(c3cccs3)=NN2S(=O)(=O)c2ccc(C)cc2)cc1 (centres undefined) | i | i | i | i | i | nt | i | 31.5%
